In the library only some 1.3% were active in any assay of this set; here they are far more common.
Tb hexokinase – Trypanosoma brucei hexokinase 1 inhibitors, primary screen, biochemical, G6PDH-coupled NADH absorbance, MLSCN library. hexokinase 1 [Trypanosoma brucei]. recombinant TbHK1, G6PDH-coupled NADH A340. inhibition, % at 10 µM. actives 0.11% (n = 220,000);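 active = inhibition of 50% or more in the single-dose primary screen; inactive = inhibition below 50%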
S1P4 antag – S1P4 receptor antagonists, primary screen, cell-based; Sphingosine 1-phosphate receptor 4 (Homo sapiens), O95977; S1P4-expressing cells, antagonist mode, reporter read-out; inhibition, % at 4.98 µM; actives 0.26% (n = 220,000); AID 1510, 2009; in the data active = inhibition above about 29%;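 note: 0% = wells stimulated with agonist and 100% = vehicle wells without agonist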
Target sequence (O95977 whole entry, looked up): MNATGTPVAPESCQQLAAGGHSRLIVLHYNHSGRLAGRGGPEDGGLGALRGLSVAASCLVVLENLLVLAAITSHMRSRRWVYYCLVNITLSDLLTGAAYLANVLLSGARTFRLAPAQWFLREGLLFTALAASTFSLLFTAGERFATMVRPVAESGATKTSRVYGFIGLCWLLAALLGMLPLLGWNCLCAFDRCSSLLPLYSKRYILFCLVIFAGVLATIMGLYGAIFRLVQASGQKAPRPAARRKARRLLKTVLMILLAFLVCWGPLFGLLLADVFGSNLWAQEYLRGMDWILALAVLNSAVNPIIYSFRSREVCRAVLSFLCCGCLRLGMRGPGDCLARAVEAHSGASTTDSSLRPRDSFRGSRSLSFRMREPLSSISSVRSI
S1P4 agonist – S1P4 receptor agonists, primary screen, cell-based | activation, % at 4.98 µM | Sphingosine 1-phosphate receptor 4 (Homo sapiens), O95977 | actives 0.35% (n = 220,000) | AID 1509, 2009 | S1P4-expressing cell line, agonist reporter assay; in the data active = activation above about 11%;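 note: 0% = DMSO vehicle and 100% = reference agonist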
Biofilm kill mix – clotrimazole potentiators killing C. albicans biofilm, primary screen, 4-compound mixtures | actives 0.02% (n = 120,000) | inhibition, % at 7.6 µM | C. albicans biofilm persisters + clotrimazole, fluorescence viability; primary screen in compound mixtures of four per well | AID 1242, 2008;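 active = inhibition above 30.3% in the primary screen of four-compound pools, then above 30% when the compound was retested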;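 note: compounds exposed to preformed 24 h biofilms for 48 h; 0% = untreated biofilm control and 100% = clotrimazole plus chlorhexidine kill blank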
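System: C. albicans CAF4-2 wild-type biofilms; Medium: RPMI/MOPS medium, pH 7.0; Reagent: Clotrimazole, 50 µg/mL; Times: biofilm formation 24 h, compound exposure 48 h, 37 °C; Detection: 2-h Alamar Blue fluorescence, 535/590 nm excitation/emission; Evaluation: percent inhibition of biofilm viability.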
S1P3 antag – S1P3 receptor antagonists, primary screen, cell-based. CHO S1P3 NFAT-BLA reporter, FRET fluorescence, antagonist mode. inhibition, % at 4.98 µM. actives 0.27% (n = 170,000);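 active = inhibition above the plate cutoff, the mean inhibition of test wells on that plate plus 3 SD, cut at about 28% in these data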;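 note: cells challenged with S1P at its EC80 of 0.8 µM; blue over green emission ratio from cleaved BLA substrate after 4 h stimulation; 0% = S1P-stimulated wells and 100% = unstimulated DMSO-only wells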
Dynein cargo inh – inhibitors of GR-EGFP nuclear translocation, primary screen, dynein cargo transport inhibitor project, imaging, high-content, 3617.4 mouse cells; test concentration mostly 20 µM; stimulated with dexamethasone, 1 µM; active compounds read low; z-score, hits read low; actives 0.47% (n = 220,000); AID 1381, 2008;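 active = plate z-score of nuclear minus cytoplasmic receptor signal below a set negative limit, without overly bright fluorescence or cell loss, cut at about -3.5 in these data, passing the limit was not always enough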;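 note: z-score of nuclear minus cytoplasmic ring GR-EGFP intensity difference per well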
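Buffer or medium: tet-free medium with charcoal-stripped serum / Also added: dexamethasone agonist, 1.0 µM final, for 30 min / Timing: induction 48 h, compound 1 h, agonist 30 min / Measured by: high-content fluorescence imaging after fixation / Read-out: nuclear-to-cytoplasmic GR-EGFP distribution per well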
G6PDH counter – Leuconostoc G6PDH inhibition, confirmation, counter-screen for TbHK1 inhibitor project, biochemical, DPI cherry-picked compounds, single concentration; shares compounds with Tb hexokinase; purified G6PDH, NADH absorbance, 1 h; inhibition, % at 10 µM; actives 7% (n = 210); AID 2516, 2010;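 active = at least 50% inhibition in the glucose-6-phosphate dehydrogenase coupled counterscreen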
TbHK1 confirm – TbHK1 inhibitor retest, confirmation, biochemical, DPI cherry-picked primary actives; actives 10% (n = 210); shares compounds with Tb hexokinase; inhibition, % at 10 µM; recombinant TbHK1, G6PDH-coupled NADH A340 absorbance;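 active = inhibition of at least 50% in both of the two screening runs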;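 note: 0% and 100% set by the maximum and minimum signal control wells on each plate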
Starred values were filed as active, the others as inactive; . = no result given.

SMILES | Tb hexokinase | S1P4 antag | S1P4 agonist | Biofilm kill mix | S1P3 antag | Dynein cargo inh | G6PDH counter | TbHK1 confirm
CCS(=O)(=O)N1CCC(C(=O)NCCN2CCN(Cc3ccccc3)CC2)CC1 | 50* | -12 | 1 | . | -13 | -0.45 | -6 | 7
C=CCn1c(C)c(C(C)=O)c(N2CCCC2)nc1=S | -1 | 13 | 3 | . | -45 | -0.17 | . | .
Clc1ccccc1Sc1ccc(-c2ccccn2)s1 | -13 | -10 | 0 | 12 | -3 | -0.83 | . | .
O=C(CCl)Nc1ccccc1Sc1ccccc1 | -7 | -11 | 0 | . | . | -0.63 | . | .
CC(C)(C)c1cc(NC(=O)CCl)n(-c2ccccc2)n1 | -7 | -15 | -1 | 12 | 17 | -3.4 | . | .
Cn1c(N)c(C(=O)CSc2nc3ccccc3[nH]2)c(=O)n(C)c1=O | -11 | 2 | 0 | 22 | 0 | 0.033 | . | .
CCOC(=O)c1c([N+](=O)[O-])c(C)[nH]c(=O)c1C#N | -35 | -15 | 0 | 16 | -18 | 1.2 | . | .
COc1ccc(CCCC(=O)N/N=C/c2cccc(OC)c2O)cc1C | 63* | -7 | 0 | 13 | -11 | -0.14 | -9 | 6
CC(NC(=O)c1cnc2n(c1=O)CCS2)c1ccccc1 (stereo not given) | 2 | -1 | 0 | . | 3 | -0.53 | . | .
CCOCCCNC(=O)C(NC(=O)c1cnccn1)c1ccc(C)cc1 (stereo not given) | 55* | -20 | 1 | . | . | -0.78 | -5 | 3
COc1ccc(S(=O)(=O)NNC(=O)C(=O)NNc2ccccn2)cc1 | 53* | -11 | 1 | 18 | 7 | -0.22 | -16 | 10
CCCCOc1ccc(C(=O)NNC(=S)NC(=O)CC)cc1 | 58* | -8 | 1 | 14 | -2 | 0.4 | -19 | -9
CC[N+]1(CC)CC2=Cc3c(ccc4ccccc34)C(C)C2C1 (stereo not given) | -14 | -14 | 0 | 9 | -2 | 0.054 | . | .
Cc1cc(C)cc(N(C(=O)Cn2nnc3ccccc32)C(C(=O)NCc2ccco2)c2ccncc2)c1 (stereo not given) | 0 | -1 | 1 | . | . | 3 | . | .
Cc1nc2ccccn2c1C(=O)NN | -3 | -15 | 1 | 17 | -5 | -0.72 | . | .
COc1ccc(OC)c(S(=O)(=O)n2nnc3ccccc32)c1 | 1 | -29 | 2 | . | -18 | -0.2 | . | .
CCOc1cccc2c1OC1(C)CC2NC(=O)N1c1cccc(F)c1 (stereo not given) | 57* | -2 | 3 | . | -14 | 0.4 | -5 | -1
CC(=O)C1C(c2ccc(F)cc2)NC(=O)NC1(O)C(F)(F)F (stereo not given) | 51* | -35 | 2 | . | 42 | -0.45 | -6 | 3
Cc1ccccc1OCC(=O)N/N=C/c1ccncc1 | 1 | -3 | 3 | 10 | -8 | -0.66 | . | .
CCOc1ccc(N2CC(=O)N/C2=N\c2nc(C)cc(C)n2)cc1 | 69* | 2 | 3 | . | 19 | 0.069 | -9 | -8
Cc1ccc2c(c1)N(CC(=O)NC1CCCc3ccccc31)C(=O)CO2 (stereo not given) | 66* | -8 | 0 | . | 26 | 1.2 | 1 | -1
CCc1ccc(NC(=O)Cn2c(=O)n(CCC(=O)NC3CCN(Cc4ccccc4)CC3)c(=O)c3ccccc32)cc1 | 4 | 6 | -2 | 4 | 1 | 0.08 | . | .
COc1cccc(C(=O)N2CCSC2=S)c1 | 57* | -9 | 3 | . | 1 | -1.4 | -18 | -6
COc1ccc(CC(=O)NNS(=O)(=O)c2ccc(F)cc2)cc1OC | -3 | 6 | 1 | 2 | -16 | -0.49 | . | .
O=C(C1CCCO1)N1CCN(c2ncccn2)CC1 (stereo not given) | 56* | 5 | 1 | . | 19 | 0.42 | -9 | -4
SMILES | Tb hexokinase | S1P4 antag | S1P4 agonist | Biofilm kill mix | S1P3 antag | Dynein cargo inh | G6PDH counter | TbHK1 confirm
CCCCCCn1c(N2CCN(c3cccc(Cl)c3)CC2)nc2c1c(=O)[nH]c(=O)n2C | 59* | 1 | 0 | . | 9 | 0.65 | -50 | 14
Cc1ccccc1N=Nc1ccc(O)c2ncccc12 | 64* | 2 | 2 | 19 | 8 | 0.046 | -4 | -8
Cn1c(=O)c2c(nc(SCC(=O)Nc3ccc(N4CCOCC4)c(Cl)c3)n2C)n(C)c1=O | . | . | . | . | 2 | . | . | .
CSCCC(N=C(NS(=O)(=O)c1ccccc1)c1ccccc1)C(=O)O (stereo not given) | -14 | 0 | 1 | 26 | -2 | 1.1 | . | .
CSC1=NCCN1C(=O)c1c(-c2c(F)cccc2Cl)noc1C | -4 | 0 | 1 | 12 | 11 | 0.41 | . | .
CC(C)c1ccc(N2C(=O)CC(Sc3ncn[nH]3)C2=O)cc1 (stereo not given) | 3 | -5 | -1 | . | . | 0.81 | . | .
COC(=O)c1ccccc1NC(=O)CCS(=O)(=O)c1ccc(Br)cc1 | 62* | -24 | 0 | 11 | 1 | 0.0062 | -6 | 67*
Cn1c(SCc2ccc(C#N)cc2)nnc1-c1cccc(Cl)c1 | 55* | -1 | 0 | . | -6 | -0.26 | -12 | 20
O=C(Nc1ccc2c(c1)OCO2)C1CCCN(S(=O)(=O)c2cccs2)C1 (stereo not given) | 55* | -21 | 3 | . | 11 | 0.37 | 2 | -5
Cc1occc1-c1nnc(SCC(=O)N2CCOCC2)n1CCc1ccccc1 | 54* | -15 | -2 | . | -13 | 1.1 | -10 | -2
CC(=O)C1C(c2ccc(O)cc2)NC(=O)NC1(O)C(F)(F)F (stereo not given) | -8 | . | . | 7 | -26 | 0.78 | . | .
COc1ccc(CC/C(=N\O)C2(O)CCCCC2)cc1 | 74* | -18 | 1 | . | -4 | 0.87 | -4 | 4
c1ccc(C2=Nn3c(Cn4nnc5ccccc54)nnc3SC2)cc1 | -1 | -64 | 1 | 18 | 2 | -0.073 | . | .
CCC1OC23CCCCC2C(C#N)(C(=N)O3)C1(C#N)C#N (stereo not given) | 2 | -6 | 2 | . | . | -3.2 | . | .
